CSN deneddyl inh: inhibitors of CSN-mediated cullin deneddylation, primary screen, biochemical, fluorescence polarization, uHTS. COP9 signalosome complex subunit 5 (Homo sapiens), Q92905. Purified CSN, SCF-Nedd8-OG deneddylation. inhibition, % at 12.5 µM. 0.38% of 360,000 active. AID 651999, 2013;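 active = pattern-corrected inhibition above about 35%, with an unprinted fluorescence ratio check between 0.5 and 1.5, limit read from the data, passing the limit was not always enough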;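 note: 0% = enzyme with substrate and 100% = substrate without enzyme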
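Assay system: HEK293T-derived human Csn5 enzyme; quantity: 0.24 nM enzyme; medium: Tris/NaCl/DTT buffer, pH 7.5; also added: substrate SCFSkp2-Nedd8OG, 10 nM; doses: 12.5 µM compound; schedule: 90 min reaction at room temperature; signal: FP; read-out: % inhibition of substrate cleavage by Csn5; benchmarks: substrate-only high control, full reaction low control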
TPT1 inh: Candida albicans TPT1 enzyme inhibitors, primary screen, biochemical, fluorescence polarization; inhibition, % at 5 µM; 0.81% of 300,000 active; recombinant caTPT1, FP RNA substrate dephosphorylation;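 active = inhibition above the mean of all tested compounds plus 3 SD, set per screening campaign, cut at about 24% in these data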;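 note: plate controls were DMSO alone for no effect and ferristatin control at 100 nM for full effect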
PKA-R1A activ: activators of PKA-R1A holoenzyme, primary screen, biochemical, fluorescence polarization, Cy5-IP20, bovine R1A, mouse PKAc. cAMP-dependent protein kinase type I-alpha regulatory subunit (Bos taurus) + …. activation, % at 11.4 µM. 0.083% of 340,000 active. PKA-R1A dissociation; scaled: DMSO 0%, 113 µM cGMP 100%;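 active = percent activation above the mean of all tested compounds plus 3 SD, cut at about 19% in these data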;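 note: higher means more PKAc released from R1A so a rise in polarization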
Rpn11 inh: Rpn11 (PSMD14) deubiquitinase inhibitors, primary screen, biochemical, fluorescence polarization, uHTS; 26S proteasome non-ATPase regulatory subunit 14 (Homo sapiens), O00487; human 26S proteasome, Ub4-pepOG fluorescence polarization; 20S core pre-blocked with epoxomicin; calls only at 20 µM; 0.59% of 360,000 active; AID 588493, 2011;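 active = inhibition at 20 µM, scaled to each plate's controls, above about 33%, limit read from the data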
PKA-R2B activ: activators of PKA-R2B holoenzyme, primary screen, biochemical, fluorescence polarization, Cy5-IP20, human; cAMP-dependent protein kinase catalytic subunit beta (Homo sapiens) + cAMP-dependent …; PKA-R2B holoenzyme dissociation; R2B truncated from residue 108, S112A mutant; 0% DMSO only, 100% 113 µM cGMP; activation, % at 11.4 µM; 0.079% of 340,000 active; AID 504700, 2011;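 active = activation above a cutoff set at the mean over all compounds plus 3 SD, cut at about 18% in these data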;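 note: higher means more holoenzyme dissociation and a rise in polarization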
HNF4A DNA FP: change in binding of human HNF4A to DNA, primary screen, biochemical, fluorescence polarization, FITC-DNA. Hepatocyte nuclear factor 4-alpha (Homo sapiens), P41235. 1 h. activity change, % at 10 µM. 0.3% of 360,000 active. AID 1224865, 2016; in the data active = activity change above about 30%, passing the limit was not always enough
Rpn11 inh conf: Rpn11 (PSMD14) deubiquitinase inhibitors, confirmation, biochemical, fluorescence polarization, single concentration | shares compounds with Rpn11 inh | purified human 26S proteasome, Ub4-pepOG fluorescence polarization; proteasome pretreated with epoxomicin | inhibition, % at 20 µM | 29% of 1,900 active
MMP-2 counter: MMP-2 enzyme inhibition, confirmation, counter-screen for RPN11 inhibitor project, biochemical, fluorescence, single concentration; shares compounds with Rpn11 inh; recombinant MMP-2, FRET peptide cleavage fluorescence; inhibition, % at 20 µM; 4% of 1,900 active;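 note: human MMP-2 activated beforehand with APMA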
Thrombin FP: bovine thrombin protease inhibition, confirmation, counter-screen for Rpn11 inhibitor project, biochemical, fluorescence polarization, single concentration; shares compounds with Rpn11 inh; inhibition, % at 20 µM; 13% of 1,900 active; bovine thrombin cleavage of Ub4-pepOG; AID 602333, 2012;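 active = mean inhibition at least 40% at 20 µM, or signal 3 deviations below plate average, so some actives read negative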;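 note: plate controls were thrombin with DMSO for no effect and buffer wells lacking thrombin for full effect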
Target sequence (P00735 whole entry, looked up): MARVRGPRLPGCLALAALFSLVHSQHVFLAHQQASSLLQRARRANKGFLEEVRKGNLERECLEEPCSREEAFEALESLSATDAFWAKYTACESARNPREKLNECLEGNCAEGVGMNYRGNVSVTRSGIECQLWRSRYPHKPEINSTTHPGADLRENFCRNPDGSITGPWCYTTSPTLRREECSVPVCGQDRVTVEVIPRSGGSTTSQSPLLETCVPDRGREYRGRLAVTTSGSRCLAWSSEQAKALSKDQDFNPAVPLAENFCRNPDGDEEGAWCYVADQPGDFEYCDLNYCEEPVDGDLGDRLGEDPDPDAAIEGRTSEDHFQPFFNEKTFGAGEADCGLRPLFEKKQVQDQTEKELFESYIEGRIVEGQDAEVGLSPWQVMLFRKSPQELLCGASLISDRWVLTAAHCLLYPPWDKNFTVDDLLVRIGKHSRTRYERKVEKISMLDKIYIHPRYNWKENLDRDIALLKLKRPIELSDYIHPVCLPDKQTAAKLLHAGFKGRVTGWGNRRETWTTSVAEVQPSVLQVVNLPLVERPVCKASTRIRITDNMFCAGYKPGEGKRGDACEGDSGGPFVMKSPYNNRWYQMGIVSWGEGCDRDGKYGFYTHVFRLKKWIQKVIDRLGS
Numbers without * were called inactive; i = inactive; nt = no result shown; + = active, no number. Rows were chosen to be rich in hits. Some 1.6% of all compounds tested hit in one or more screens of this group. Cut-off read from the data, not from the text of the source, unless noted: active = inhibition above about 40%; inactive = the rest.

SMILES	CSN deneddyl inh	TPT1 inh	PKA-R1A activ	Rpn11 inh	PKA-R2B activ	HNF4A DNA FP	Rpn11 inh conf	MMP-2 counter	Thrombin FP
COc1cc(/C=C2\SC(=N)N(c3ccc(F)cc3)C2=O)ccc1O	8	21	-7	i	3	14	nt	nt	nt
Cc1ccc(NC(=O)CN(C)C(=O)c2cccc(-n3cccc3)c2)cc1	29	nt	-6	+	-6	-39	85*	29	21
C=CC[n+]1c(-c2ccc(OCC)cc2)csc1NNC(=O)Nc1ccccc1	1	12	-3	+	-9	-1	-22	12	-28
Cc1nnc(N/N=C\c2ccc(-c3ccccc3[N+](=O)[O-])o2)n1N	3	7	-20	+	-9	0	0	-37	-3
Cc1cccc([C@@H]2C[C@H]3CN(Cc4cccc(Cl)c4)C(=O)[C@]34CCCN24)n1	0	1	0	i	9	3	nt	nt	nt
CC(C)N1C(=O)S/C(=C/c2ccc3c(c2)n(C)c(=O)n3C)C1=O	2	-5	-3	i	6	4	nt	nt	nt
Cc1c(C(=O)N2CCOCC2)sc(NC(=O)c2ccc3c(c2)OCO3)c1C#N	10	4	3	+	-1	5	-4	5	-17
COc1ccc(NC2CCCN(C(=O)CCC3=NNC(=O)CC3)C2)cc1 (stereo unspecified)	0	-3	5	i	1	0	nt	nt	nt
Cc1nc2ccccc2c(=O)n1Cc1ccco1	-1	0	nt	i	nt	-2	nt	nt	nt
COc1cc(C(=O)N2CCCCC2c2cc(C(=O)NCc3cccnc3)no2)cc(OC)c1C (stereo unspecified)	0	nt	nt	i	nt	2	nt	nt	nt
NNC(=O)c1cc2c(ccc3ccccc32)o1	-6	2	-7	i	-12	-1	nt	nt	nt
O=C(O)CCCNC(=O)c1ccccn1	7	1	12	i	-5	0	nt	nt	nt
Cc1ccc(OCCSCc2nc3ccccc3[nH]2)cc1	2	-1	-1	i	-11	-8	nt	nt	nt
COc1ccc(Cn2c(-c3ccco3)nc3c(c(=O)c4ccccc4n3C)c2=O)cc1	26	-3	-4	+	-8	-2	31	20	42*
CC(C)c1ccc(S(=O)(=O)N2CCN(C(=O)Cc3ccsc3)CC2)cc1	-1	-3	8	i	4	1	nt	nt	nt
Cc1cn([C@H]2C[C@H](O)[C@@H](CNS(=O)(=O)c3ccc(NS(=O)(=O)N(C)C)cc3)O2)c(=O)[nH]c1=O	-3	nt	-13	i	2	8	nt	nt	nt
CC(C)C[C@H](NC(=O)c1nc[nH]c1C(=O)N1CCNCC1)C(=O)OCc1ccccc1	-1	-2	11	i	4	1	nt	nt	nt
COc1ccccc1N(C)c1cc2c(c3c1ccn3C)C1CCC2O1 (stereo unspecified)	11	nt	nt	+	nt	10	-8	-57	3
CCCCc1ccc(-c2csc(/C(C#N)=C/c3ccc(C)o3)n2)cc1	41*	11	-10	+	3	42*	-10	-27	-21
Fc1ccc(C2=NN(c3ccccc3)C(c3ccco3)C2)cc1 (stereo unspecified)	11	-1	-20	i	-7	3	nt	nt	nt
COc1cc(Cl)c(C)cc1NC(=O)CSc1sc2c(O)cc(=O)[nH]c2c1C#N	22	8	8	+	-4	-27	-5	2	-22
CCOC(=O)c1nnn2c1nc(Nc1cccc(C(F)(F)F)c1)c1ccccc12	2	-2	nt	+	nt	-3	7	-8	1
O=C(Nc1nc2ccsc2c(=O)s1)c1ccc(F)cc1	20	-1	nt	+	nt	4	35	-32	-16
O=c1[nH]c(CN2CCN(S(=O)(=O)c3ccccc3C(F)(F)F)CC2)nc2sc3c(c12)CCCC3	3	5	-7	+	4	4	14	1	-7
CN1CCN(C(=O)CN(c2cccc(Br)c2)S(=O)(=O)c2ccccc2)CC1	5	0	-3	i	-3	2	nt	nt	nt
SMILES	CSN deneddyl inh	TPT1 inh	PKA-R1A activ	Rpn11 inh	PKA-R2B activ	HNF4A DNA FP	Rpn11 inh conf	MMP-2 counter	Thrombin FP
COc1cccc(NC(=O)CN(C)C(=O)c2cc(-c3ccco3)nc3ccccc23)c1	11	0	-18	i	-4	-3	nt	nt	nt
CS(=O)(=O)C1=NSC2=NC(=O)/C(=C\c3ccc(OC(=O)c4ccco4)c(Br)c3)C(=N)N21	28	16	-3	+	0	35*	17	-5	32
CC(C)C1Cc2c(sc(NC(=S)NC(=O)c3ccccc3)c2C#N)CO1 (stereo unspecified)	1	1	0	i	-3	6	nt	nt	nt
O=C(CN1CCN(c2nc(-c3ccc(Cl)cc3)cs2)CC1)NCc1ccco1	6	21	-1	+	-5	7	44*	78*	23
CC(C)(CO)NCC(O)Cn1cc(C=O)c2ccccc21 (stereo unspecified)	-5	0	-2	i	-6	2	nt	nt	nt
Clc1cccc(CNc2nc(-c3cccnc3)nc3ccccc23)c1	6	nt	-7	+	3	5	4	-60	-17
C=CC(=C)CC(NC)c1ccccc1 (stereo unspecified)	47*	0	-10	+	2	28	36	-9	-14

Assay outcomes deposited in PubChem BioAssay by several laboratories.
